# Compound activity as filed in PubChem BioAssay.
# aSyn UTR inh – 5' untranslated region of α-synuclein, MLPCN primary screen. alpha-synuclein 5'UTR reporter, inhibitor activity. inhibition, % (tested at 7.5 µM). 0.82% of 300,000 active. AID 1813; in the data active = inhibition above about 60%;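 also: H4 neuroglioblastoma cells stably carrying SNCA 5'UTR luciferase fusion; 0% = DMSO wells and 100% = positive control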
# Jurkat NFkB inh – inhibitors of the PMA/ionomycin-induced NF-kB reporter in Jurkat cells | AID 435003 | PMA/ionomycin-induced NF-kB luciferase reporter, luminescence | 0.53% of 330,000 active | inhibition, % at 4 µM; in the data active = inhibition above about 50%
# Hep lipid drop – hepatic lipid droplet formation modulation. 0.4% of 240,000 active. inhibition, % at 6.5 µM. AML12 mouse hepatocytes, oleate lipid droplets, BODIPY imaging;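 active = lipid droplet intensity inhibited by at least 50%, with more than 500 cells counted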
#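 material = mouse AML12 hepatocyte cell line, fixed after treatment | also added = 100 µM oleic acid challenge | doses = compound at 6.5 µM only | schedule = overnight exposure | technique = Image-based BODIPY and DAPI two-channel analysis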
# APP transl inh – APP translation inhibition | SH-SY5Y APP 5'UTR-luciferase reporter, luminescence | inhibition, % at 2 µM | 0.82% of 190,000 active;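 active = inhibition above a set limit, derived from the sample mean plus 3 SD, cut at about 45% in these data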
# 697 NFkB inh – inhibitors of the PMA/ionomycin-induced NF-kB reporter in 697 B cells; 697 B-cell NF-kB luciferase reporter, 16 h; 0.33% of 330,000 active; AID 435022; inhibition, % at 4 µM; in the data active = inhibition above about 35%
# H9c2 TAG inh – triacylglycerol accumulation inhibition; 0.66% of 230,000 active; AID 651582; inhibition, % at 12.5 µM; H9c2 cells, Nile Red lipid (TAG) fluorescence; cells loaded with 200 µM oleic acid;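 active = pattern-corrected inhibition of lipid staining of at least 50% with the nuclear-stain viability signal not falling by more than 50%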;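 also: 0% = DMSO wells and 100% = triacsin C control wells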
# 697 NFkB conf – inhibitors of the PMA/ionomycin-induced NF-kB reporter in 697 B cells, retest; AID 449746; 697 B-cell NF-kB luciferase, 16 h; shares compounds with 697 NFkB inh; 35% of 2,000 active; inhibition, % at 4 µM; in the data active = inhibition mostly above about 28%, no sharp cut-off; inactive = mostly below about 22%
# * hit, by the source's call; i = inactive; u = inconclusive; x = not tested or not shown. Shown are actives, neighbours in structure and some others; about 1.9% of the full set was active somewhere.
SMILES,aSyn UTR inh,Jurkat NFkB inh,Hep lipid drop,APP transl inh,697 NFkB inh,H9c2 TAG inh,697 NFkB conf
Cc1ccc(S(=O)(=O)N(C)C)cc1NC(=O)c1cncc(Br)c1,37,26,-17,8,5,x,x
CCN(CC)c1nc(C=Cc2ccc(N(C)C)cc2)c2nccnc2n1,x,x,x,x,x,i,x
COC(C(=O)Nc1ccnn1C1CCN(C(=O)c2ccc(C)cc2)CC1)c1ccccc1 (stereo unspecified),2,1,-9,x,4,x,x
COc1ccc(C2=NNC(c3cccs3)=Nc3ccc(OC)cc32)cc1,-11,-9,x,-10,-2,1,x
COc1ccc(/C=C2\N=C(SC)N(c3ccccc3OC)C2=O)cc1,-66,18,-10,26,i,-8,i
COc1ccc(Cl)cc1Cn1c(C)c(C(=O)NCc2cccc(Cl)c2)sc1=O,x,x,x,x,x,11,x
Cc1nc(C(F)(F)F)ccc1C(=O)N1CCC1(C)C(=O)Nc1ccc2c(c1)OCO2 (stereo unspecified),x,x,x,x,x,7,x
O=S(=O)(NCc1ccncc1)c1ccc(Br)s1,14,42,-4,28,51*,-40,45*
CCOC(=O)C1CCCCN1C(=O)CCc1c(C)nc2cc(-c3ccccc3)nn2c1C (stereo unspecified),76*,20,x,52*,35*,-16,27
O=[N+]([O-])c1ccc(NNS(=O)(=O)c2cc(Cl)ccc2Cl)nc1,2,-6,5,x,2,8,x
O=C(O)CCCC(=O)Nc1ccc(Br)cc1,27,-5,8,-2,0,x,x
COc1ccc(/C=C2\SC(=S)N(CCCC(=O)Nc3ccc(O)cc3)C2=O)cc1,78*,-5,-5,x,69*,-2,75*
O=c1c2ccccc2sc2ccc(C#CC3(O)CCCCC3)cc12,104*,44,x,x,40*,-15,16
CCN(CC)C(CNC(=O)c1cc(=O)[nH]c2ccccc12)c1ccccc1Cl (stereo unspecified),14,-1,-12,x,-1,x,x
C=C(C)CN(CC)c1nc(N)c2c(N)nc3c(c2c1C#N)CC(=O)N3C12CC3CC(CC(C3)C1)C2,-1,35,1,7,16,-85,x
O=c1c2ccccc2nc(N/N=C/c2ccc(O)cc2)n1O,-44,-7,9,-35,-8,-7,x
O=C(CN1C(=O)c2ccccc2S1(=O)=O)c1ccccc1Cl,101*,23,-1,x,54*,3,37*
O=S(=O)(c1cnc(Cl)c(Cl)c1)N1CCCc2ccccc21,-34,19,-1,-12,43*,10,37*
O=S(=O)(Nc1ccc(-c2ccc3nncn3n2)cc1)c1cc(F)ccc1F,30,2,x,x,-18,18,x
CCn1c(=O)c2cc(C(=O)N3CCOCC3)sc2c2ccccc21,9,0,x,-22,4,12,x
Cc1cc(/C=C2\SC(=O)N(C)C2=O)c(C)n1-c1ccc(O)cc1,-11,-93,-1,x,-272,5,-102
Cc1ccccc1C(=O)Nc1nnc([C@@H]2C[C@H](O)[C@@H](CO)O2)s1,x,x,x,x,x,-27,x
CC(C)Sc1nnc(CNC(=O)C23CC4CC(CC(C4)C2)C3)n1C1CCCCC1,-16,-9,-20,-11,-40,x,x
COc1cccc(-c2nnc3n2N=C(c2cc(OC)ccc2OC)CS3)c1,29,17,x,-9,6,-15,x
Cc1ccc(C(=O)Nc2cccc(NC(=O)c3ccc(C)c([N+](=O)[O-])c3)n2)cc1[N+](=O)[O-],-8,1,-8,x,-5,x,x
SMILES,aSyn UTR inh,Jurkat NFkB inh,Hep lipid drop,APP transl inh,697 NFkB inh,H9c2 TAG inh,697 NFkB conf
Cc1cccc(/C=C2\CCC(=C3SCCCS3)C2=O)c1,85*,-119,x,-172,-319,3,-358
CCOC(=O)Oc1c(OC)cc(C(=O)O[C@@H]2C[C@@H]3CN4CCc5c([nH]c6cc(OC)ccc56)[C@H]4C[C@@H]3[C@H](C(=O)OC)[C@H]2OC)cc1OC,x,11,x,x,37*,60*,26
c1ccc2nc(-c3ccc(N4CCOCC4)cc3)ccc2c1,104*,-67,-25,x,-348,x,-291
Nc1nc(NC2CCCCC2)nc(NCCO)c1[N+](=O)[O-],32,24,-5,x,-52,x,x
COc1ccccc1N1CCN(c2nc(-c3ccccc3)cc(C(F)(F)F)n2)CC1,2,-10,x,-12,0,36,x
c1ccc(-c2nc(-c3ccccn3)no2)cc1,-18,3,3,-64,-71,x,x
Cc1ccc(Nc2cc(C)nc3ncnn23)cc1,10,-2,9,x,13,x,x
CC(=O)/C(C#N)=C1\NC(=O)C(Cc2ccc(C)c(Cl)c2)S1 (stereo unspecified),36,3,-4,x,i,0,-492
Cc1cc(NC2CCCC2)n2ncc(-c3ccccc3)c2n1,u,-112,1,x,i,x,i
Cc1cc(NC(=O)c2ccccc2)nc2c1c(=O)oc1ccccc12,-33,-6,-2,-5,35*,5,10
CCc1c(C(C)O)oc2ccc3c(C)cc(=O)oc3c12 (stereo unspecified),37,-9,x,0,7,x,x
Cc1ccc(Sc2cc(NCCCO)c([N+](=O)[O-])c3nonc23)cc1,-17,-9,18,x,46*,2,44*
CC1CCCC(C)N1C(=O)COC(=O)CSc1ccc(C(N)=O)cc1[N+](=O)[O-] (stereo unspecified),-2,6,x,x,35*,1,-11
O=C(N/N=C/c1ccccn1)c1cc(-c2ccc(Cl)cc2)nc2ccccc12,-5,38,9,34,-67,x,x
CC(C)[C@H](N)c1nnc(SCc2ccc(Cl)cc2)o1,16,-7,x,3,-11,x,x
CCOC(=O)[C@@H]1[C@H]2COc3ccc(Br)cc3[C@@H]2N2C(=O)N(c3ccc(Cl)cc3)C(=O)[C@@]12C,x,-6,x,x,5,49,x
NC(=O)c1nsc(C(=O)N(c2ccccc2F)C(C(=O)NCc2ccccc2)c2ccc(O)cc2)c1N (stereo unspecified),34,44,-10,x,35*,x,22
Cc1cc(C)c2nc(N3CCC(C(=O)NCC4CCCO4)CC3)sc2c1 (stereo unspecified),-18,8,-3,x,-37,x,x
COc1ccc(Cl)cc1C(=O)Nc1nc2ccccc2[nH]1,89*,-77,-19,x,-385,x,-439
Cn1c(=O)cc(SCC(=O)N2CCN(C3CCCCC3)CC2)c2ccccc21,-15,-9,x,x,38*,25,23
COc1cc2ccccc2cc1C(=O)NC1CCCC1,x,-43,x,x,-17,-12,x
C=CCOC(=O)C1=C[C@@H](c2csc3ccccc23)[C@H](CCCO)[C@@H](OCC)O1,37,-6,x,x,-2,x,x
COc1cc(C(=O)O)ccc1OCC(=O)N1CCOCC1,7,1,x,-5,40*,x,-7
